Measured values from ChEMBL document CHEMBL4406794, “N-(7-Cyano-6-(4-fluoro-3-(2-(3-(trifluoromethyl)phenyl)acetamido)phenoxy)benzo[d]thiazol-2-yl)cyclopropanecarboxamide (TAK-632) Analogues as Novel Necroptosis Inhibitors by Targeting Receptor-Interacting Protein Kinase 3 (RIPK3): Synthesis, Structure-Activity Relationships, and in Vivo Efficacy” (J Med Chem, 2019).
Active and inactive are the calls of the source. The calls are words filed in the database; no cut-off is given here.

Key:
[1] = Cytotoxicity against human HT-29 cells measured after 12 hrs by CellTiter-Glo Luminescent assay; assay type: cell-based
HT-29 = assay: Anti-necroptotic activity in human HT-29 cells assessed as inhibition of […]/SM-164/Z-VAD-fmk-induced necroptosis measured after 16 hrs by celltiter-glo luminescent cell viability assay; details: HT-29, 16 h
[2] = biological target: T1, Receptor-interacting serine/threonine-protein kinase 1 (Homo sapiens, UniProt Q13546); assay: Binding affinity to wild-type human partial length RIPK1 (M1 to K305 residues) expressed in bacterial expression system after 1 hr by quantitative PCR based KINOMEscan assay
T1 sequence (Q13546 whole entry): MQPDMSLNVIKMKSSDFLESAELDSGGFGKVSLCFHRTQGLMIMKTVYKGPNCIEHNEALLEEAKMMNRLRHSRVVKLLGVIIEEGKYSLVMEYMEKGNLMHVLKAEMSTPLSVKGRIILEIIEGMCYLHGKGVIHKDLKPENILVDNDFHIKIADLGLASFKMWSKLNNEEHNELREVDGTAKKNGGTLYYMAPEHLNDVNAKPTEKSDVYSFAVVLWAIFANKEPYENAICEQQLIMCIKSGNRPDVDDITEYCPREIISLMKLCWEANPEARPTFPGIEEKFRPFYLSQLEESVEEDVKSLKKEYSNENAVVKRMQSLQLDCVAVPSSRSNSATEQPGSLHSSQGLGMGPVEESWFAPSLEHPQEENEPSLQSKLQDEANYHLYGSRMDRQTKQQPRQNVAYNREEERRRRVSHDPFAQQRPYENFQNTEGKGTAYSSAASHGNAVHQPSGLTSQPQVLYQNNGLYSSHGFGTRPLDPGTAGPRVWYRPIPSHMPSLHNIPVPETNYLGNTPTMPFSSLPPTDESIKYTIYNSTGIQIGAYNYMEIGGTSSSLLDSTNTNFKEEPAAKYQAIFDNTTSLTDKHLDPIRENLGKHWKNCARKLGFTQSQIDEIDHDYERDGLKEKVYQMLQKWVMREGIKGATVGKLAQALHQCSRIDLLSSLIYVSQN
Outline: (§1)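 KINOMEscan competition binding. Bound kinase eluted with 0.5 μM nonbiotinylated ligand for 30 min and quantified by qPCR. Duplicates averaged.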

[3] = biological target: Receptor-interacting serine/threonine-protein kinase 3 (Homo sapiens, UniProt Q9Y572); assay: Binding affinity to wild-type human partial length RIPK3 (M1 to Q307 residues) expressed in bacterial expression system after 1 hr by quantitative PCR based KINOMEscan assay; outline: as §1
Homo sapiens = organism: Homo sapiens; assay: Selectivity ratio of Kd for human partial length RIPK1 (M1 to K305 residues) expressed in bacterial expression system to Kd for wild-type human partial length RIPK3 (M1 to Q307 residues) expressed in bacterial expression system
Mus musculus [4] = assay: (§2) Protection against TNFalpha/Z-VAD-fmk-induced C57BL/6J mouse model of systemic inflammatory response syndrome assessed as increase in body temperature at 5 to 50 mg/kg, po administered via gavage 2 hrs prior to Z-VAD-fmk addition for 15 mins followed by TNFalpha stimulation for 1 hr and subsequent Z-VAD-fmk addition meaured up to 50 hrs post TNFalpha stimulation by electric thermometer; assay type: functional, organism-based
Outline: (§3)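 Female C57BL/6 mice, fasted overnight, n=10 per group. Compound given by oral gavage at 5, 25 or 50 mg/kg 2 h before TNF. z-VAD-fmk 180 µg i.p., then 15 min later mTNF-α 400 µg/kg i.v. in endotoxin-free PBS, then a further 70 µg z-VAD-fmk i.p. 1 h later. Body temperature and survival followed, compared with vehicle by one-way ANOVA.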

Mus musculus [5] = assay: as §2, with “mouse survial” for “body temperature”, “stimulation” for “stimulation by electric thermometer”; assay type: functional, organism-based; outline: as §3
Mus musculus [6] = assay: as §2, with “syndrome” for “syndrome assessed as increase in body temperature”, “25” for “5 to 50”, “relative to control” for “by electric thermometer”; assay type: functional
Outline: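 Overnight-fasted C57BL/6 female mice, n=10 per group. Test compound was given by oral gavage 2 h before mTNF-α. z-VAD-fmk (180 µg) was injected ip, then 15 min later mTNF-α in endotoxin-free PBS was injected iv (400 µg/kg). A second z-VAD-fmk dose (70 µg) was given ip 1 h after TNF. Body temperature and survival were followed against vehicle. One-way ANOVA was used.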

Mus musculus [7] = assay: as §2, with “syndrome” for “syndrome assessed as increase in body temperature”, “100” for “5 to 50”, “relative to control” for “by electric thermometer”; assay type: functional

Sequence of Receptor-interacting serine/threonine-protein kinase 3 (Q9Y572 whole entry, the tested form may be a part): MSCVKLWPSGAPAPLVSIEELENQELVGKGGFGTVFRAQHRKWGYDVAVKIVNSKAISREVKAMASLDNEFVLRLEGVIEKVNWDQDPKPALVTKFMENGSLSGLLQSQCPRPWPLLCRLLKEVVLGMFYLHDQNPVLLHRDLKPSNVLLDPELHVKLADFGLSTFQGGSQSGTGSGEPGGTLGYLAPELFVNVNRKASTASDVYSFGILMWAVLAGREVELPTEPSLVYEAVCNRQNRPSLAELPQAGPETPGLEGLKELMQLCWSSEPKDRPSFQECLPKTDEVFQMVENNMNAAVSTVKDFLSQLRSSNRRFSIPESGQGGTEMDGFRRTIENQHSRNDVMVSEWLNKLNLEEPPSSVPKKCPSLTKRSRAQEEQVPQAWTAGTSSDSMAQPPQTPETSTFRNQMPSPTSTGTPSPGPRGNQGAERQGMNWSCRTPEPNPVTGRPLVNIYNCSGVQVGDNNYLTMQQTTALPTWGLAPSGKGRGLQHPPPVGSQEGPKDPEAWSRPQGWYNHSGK

Kd [2] [nM]	Kd [3] [nM]	Structure (SMILES)	CC50 at 12 h [1] [nM]	EC50 (HT-29) [nM]	also measured
		O=C(Nc1nc2ccc(Oc3ccc(F)c(NC(=O)C4(c5cccc(C(F)(F)F)c5)CC4)c3)cc2s1)C1CC1	> 50000	> 20000	
		N#Cc1c(Oc2ccc(F)c(NC(=O)c3cccc(C(F)(F)F)c3)c2)ccc2nc(NC(=O)C3CC3)sc12		> 20000	
240	55	COc1cccc(CC(=O)Nc2cc(Oc3ccc4nc(NC(=O)C5CC5)sc4c3)ccc2F)c1	> 50000	330	
770	110	O=C(Cc1cccc([N+](=O)[O-])c1)Nc1cc(Oc2ccc3nc(NC(=O)C4CC4)sc3c2)ccc1F	> 50000	610	
		O=C(Cc1ccccc1C(F)(F)F)Nc1cc(Oc2ccc3nc(NC(=O)C4CC4)sc3c2)ccc1F		11400	
		N#Cc1c(Oc2ccc(F)c(NC(=O)Cc3cccc(F)c3)c2)ccc2nc(NC(=O)C3CC3)sc12		> 20000	
		N#Cc1c(Oc2ccc(F)c(NC(=O)Cc3cccc(C(F)(F)F)c3F)c2)ccc2nc(NC(=O)C3CC3)sc12		2030	
		N#Cc1c(Oc2ccc(F)c(NC(=O)Cc3cccc(C(F)(F)F)c3)c2)ccc2nc(NC(=O)OCc3ccccc3)sc12		> 20000	
2200	93	Cc1cccc(NC(=O)Nc2cc(Oc3ccc4nc(NC(=O)C5CC5)sc4c3)ccc2F)c1	> 50000	580	Ratio (Homo sapiens): 23.6
		O=C(Cc1cccc(C(F)(F)F)c1)Nc1cc(Oc2ccc3nc(NC(=O)C4CC4)sc3c2)ccc1F			Activity (Mus musculus [4]): Active; Activity (Mus musculus [5]): Active
480		N#Cc1c(Oc2ccc(F)c(NC(=O)Cc3cccc(C(F)(F)F)c3)c2)ccc2nc(NC(=O)C3CC3)sc12	> 50000		Activity (Mus musculus [4]): Active; Activity (Mus musculus [5]): Active; Activity (Mus musculus [6]): 20%; Activity (Mus musculus [7]): 70%
1200	72	Cc1ccc(CC(=O)Nc2cc(Oc3ccc4nc(NC(=O)C5CC5)sc4c3)ccc2F)cc1C	> 50000	1670	
220	280	O=C(Cc1cccc(C(F)(F)F)n1)Nc1cc(Oc2ccc3nc(NC(=O)C4CC4)sc3c2)ccc1F	> 50000	320	
590	130	O=C(Cc1ccc(F)c(C(F)(F)F)c1)Nc1cc(Oc2ccc3nc(NC(=O)C4CC4)sc3c2)ccc1F	> 50000	400	
		N#Cc1c(Oc2ccc(F)c(NC(=O)Cc3ccc([N+](=O)[O-])cc3)c2)ccc2nc(NC(=O)C3CC3)sc12		> 20000	
> 5000	53	CC(=O)c1cccc(NC(=O)Nc2cc(Oc3ccc4nc(NC(=O)C5CC5)sc4c3)ccc2F)c1	> 50000	1000	Ratio (Homo sapiens): > 94.3
3600	69	COc1cccc(NC(=O)Nc2cc(Oc3ccc4nc(NC(=O)C5CC5)sc4c3)ccc2F)c1	> 50000	1370	Ratio (Homo sapiens): 52.1
		O=C(Cc1ccccn1)Nc1cc(Oc2ccc3nc(NC(=O)C4CC4)sc3c2)ccc1F		8300	

Kd [2] [nM]	Kd [3] [nM]	Structure (SMILES)	CC50 at 12 h [1] [nM]	EC50 (HT-29) [nM]	also measured
		CCC(=O)Nc1nc2ccc(Oc3ccc(F)c(NC(=O)Cc4cccc(C(F)(F)F)c4)c3)c(C#N)c2s1		> 20000	
		O=C(Cc1cccc(C(F)(F)F)c1Cl)Nc1cc(Oc2ccc3nc(NC(=O)C4CC4)sc3c2)ccc1F		> 20000	
1100	81	O=C(Cc1ccc2c(c1)OCO2)Nc1cc(Oc2ccc3nc(NC(=O)C4CC4)sc3c2)ccc1F	> 50000	2320	Ratio (Homo sapiens): 13
320	33	Cc1cccc(CC(=O)Nc2cc(Oc3ccc4nc(NC(=O)C5CC5)sc4c3)ccc2F)c1	> 50000	380	
		O=C(Cc1cccc(O)c1)Nc1cc(Oc2ccc3nc(NC(=O)C4CC4)sc3c2)ccc1F		> 20000	
49	120	O=C(Cc1cccc(OC(F)(F)F)c1)Nc1cc(Oc2ccc3nc(NC(=O)C4CC4)sc3c2)ccc1F	> 50000	60	
		O=C(Nc1nc2ccc(Oc3ccc(F)c(NS(=O)(=O)c4cccc(C(F)(F)F)c4)c3)cc2s1)C1CC1		> 20000	
780	120	N#Cc1cccc(CC(=O)Nc2cc(Oc3ccc4nc(NC(=O)C5CC5)sc4c3)ccc2F)c1	> 50000	1290	
510	99	O=C(Cc1cccc(C(F)(F)F)c1F)Nc1cc(Oc2ccc3nc(NC(=O)C4CC4)sc3c2)ccc1F	> 50000	490	
		N#Cc1c(Oc2ccc(F)c(NC(=O)Cc3ccccc3)c2)ccc2nc(NC(=O)C3CC3)sc12		> 20000	
		O=C(Nc1nc2ccc(Oc3ccc(F)c(NCc4cccc(C(F)(F)F)c4)c3)cc2s1)C1CC1		> 20000	
4800	1400	Cn1cc(CC(=O)Nc2cc(Oc3ccc4nc(NC(=O)C5CC5)sc4c3)ccc2F)c2ccccc21	> 50000	3810	
510	790	O=C(CCc1cccc(C(F)(F)F)c1)Nc1cc(Oc2ccc3nc(NC(=O)C4CC4)sc3c2)ccc1F	> 50000	650	
		CCCCCCCCC(=O)Nc1nc2ccc(Oc3ccc(F)c(NC(=O)Cc4cccc(C(F)(F)F)c4)c3)c(C#N)c2s1		> 20000	
		N#Cc1c(Oc2ccc(F)c(NC(=O)Cc3cccc(C(F)(F)F)c3)c2)ccc2nc(NC(=O)c3ccccc3)sc12		> 20000	
		O=C(Cc1cc(C(F)(F)F)cc(C(F)(F)F)c1)Nc1cc(Oc2ccc3nc(NC(=O)C4CC4)sc3c2)ccc1F	> 50000	9700	
> 5000	72	CCOC(=O)c1cccc(NC(=O)Nc2cc(Oc3ccc4nc(NC(=O)C5CC5)sc4c3)ccc2F)c1	> 50000	7740	Ratio (Homo sapiens): > 69.4
		O=C(Nc1nc2ccc(Oc3ccc(F)c(NCc4ccc5c(c4)OCO5)c3)cc2s1)C1CC1		> 20000	
